# Screens (PubChem)
# Compounds with a hit are over-represented: about 1.3% of the library has one in this group of screens.
# TbMetRS inhib: blocks T. brucei methionyl-tRNA synthetase activity | purified T. brucei MetRS, ATP depletion, Kinase-Glo luminescence | inhibition, % at 11.9 µM | hit rate 0.4% among 360,000 | AID 624268;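 active = inhibition above a per-plate cutoff of the control wells' mean inhibition plus 3 SD, cut at about 5.5% in these data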
#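 technique = Kinase-Glo luminescence, ATP depletion format | system = purified MetRS (methionyl-tRNA synthetase) enzyme from Trypanosoma brucei | timing = 15 min preincubation, 2 h reaction, all 25 °C | evaluation = percent inhibition versus plate control medians | dosing = single dose, 11.9 µM final nominal, 0.9% final DMSO | also added = substrates ATP, L-methionine and bulk Escherichia coli tRNA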
# core dimer inh: HCV core protein dimerization inhibition; AID 1899; TR-FRET GST/Flag-core106 dimerization, 1536-well; inhibition, % at 5 µM; hit rate 0.33% among 300,000;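 active = inhibition above the mean of all tested compounds plus 3 SD, set per screening campaign, cut at about 45% in these data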
#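 Material: GST/Flag-tagged HCV core106 proteins. Incubation: 4 h, 22.5 °C incubation. Read-out basis: inhibition (%) from 671 over 617 nm ratio. Measured by: TR-FRET, excitation 340 nm, emission 617 and 671 nm.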
# NS3 helicase inh: inhibitors of Hepatitis C virus NS3 helicase; NS3 helicase DNA unwinding, Cy5 molecular beacon fluorescence; inhibition, % at 10.9 µM; hit rate 0.56% among 290,000; AID 1800;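 active = inhibition above the mean of all tested compounds plus 3 SD, set per campaign, cut at about 35% in these data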
#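 Measured by: Cy5 fluorescence, 0 and 60 min reads / Assay system: NS3 helicase fragment of HCV / Control set: low DMSO, high thioflavine S at 110 µM / Times: 1 h reaction at 25 °C, ATP-initiated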
# Hep lipid drop: modulators of hepatic lipid droplet formation; AML12 mouse hepatocytes, oleate lipid droplets, BODIPY imaging; inhibition, % at 6.5 µM; hit rate 0.4% among 240,000; AID 1656;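 active = lipid droplet intensity inhibited by at least 50%, with more than 500 cells counted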
#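 Material – AML12 mouse liver cells · Also added – oleate loading, 100 µM · Compound dosing – 6.5 µM single-point dosing · Times – overnight treatment with compound plus oleate · Measured by – fluorescence imaging, 20x objective, two fields per well · Read-out – percent inhibition of filter-corrected integrated lipid droplet intensity per well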
# Hep lipid conf: hepatic lipid droplet formation inhibition, confirmed; shares compounds with Hep lipid drop; AML12 mouse hepatocytes, BODIPY lipid droplet imaging; droplets induced with 100 µM oleic acid; inhibition, % at 5.2 µM; hit rate 65% among 870;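 active = inhibition of lipid droplet metric at least 50%, with more than 300 cells in each of four replicates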
# AML12 cytotox: toxic to AML12 mouse hepatocytes in counter-screen; shares compounds with Hep lipid drop; DAPI nuclear morphology cytotoxicity imaging; active compounds read high; cells fed 100 µM oleate overnight; z-score at 5 µM; hit rate 3% among 870; AID 463200; in the data active = z-score above about 6.3;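 also: compound exposure lasted overnight at 37 °C before fixation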
# AML12 tox ATP: AML12 hepatocyte cytotoxicity, confirmed. 530 tested, under 10 active. AID 463219. cytotoxicity, % at 50 µM. AML12 mouse hepatocyte viability, ATP luminescence; cells loaded with 100 µM oleic acid. shares compounds with Hep lipid drop;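 active = cytotoxicity above 50% in each of four replicates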;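 also: compound exposure lasted overnight at 37 °C before the ATP read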
# NS3 helicase cf: HCV NS3 helicase inhibition, confirmation assay; AID 1943; NS3 helicase DNA unwinding, Cy5 molecular beacon fluorescence; inhibition, % at 10.9 µM; hit rate 31% among 1,600; shares compounds with NS3 helicase inh;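 active = inhibition above the mean of all tested compounds plus 3 SD, cutoff set per campaign, cut at about 36% in these data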
# DNA FID counter: displaces DNA intercalator in HCV helicase counter-screen; DNA fluorescent intercalator displacement, fluorescence; inhibition, % at 7.9 µM; shares compounds with NS3 helicase inh; hit rate 4% among 1,600; in the data active = inhibition above about 37%;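 also: higher means more displacement of ethidium bromide from the DNA hairpin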
# Tb MetRS conf: Trypanosoma brucei MetRS inhibition confirmed. shares compounds with TbMetRS inhib. T. brucei MetRS enzyme, luminescence (ATP depletion). inhibition, % at 11.9 µM. hit rate 93% among 1,400. AID 624412; in the data active = inhibition above about 7%
# Jurkat cytotox: kills Jurkat cells in T. brucei MetRS counterscreen. shares compounds with TbMetRS inhib. Jurkat cells viability, ATP luminescence. inhibition, % at 8.3 µM. hit rate 12% among 1,400. AID 624413; in the data active = inhibition above about 15%
# Tb MetRS inh FP: T. brucei MetRS inhibition, orthogonal assay; shares compounds with TbMetRS inhib; purified T. brucei MetRS, fluorescence polarization; inhibition, % at 11.9 µM; hit rate 44% among 1,400; in the data active = inhibition above about 17%
# Numbers stand for hits; – = inactive; · = not tested or not shown.
SMILES,TbMetRS inhib,core dimer inh,NS3 helicase inh,Hep lipid drop,Hep lipid conf,AML12 cytotox,others
Cc1ccc(C(=O)NCCc2nc3ccccc3[nH]2)cc1[N+](=O)[O-],77.2,–,–,82.4,94.2,–,AML12 tox ATP=–;Tb MetRS conf=78.2;Jurkat cytotox=19.8;Tb MetRS inh FP=59.1
Cc1ccc2c(c1)c1c3n2CCN(C(=O)CN2CCN(C)CC2)C3CCC1 (stereo not drawn),–,–,–,·,·,·,
COc1ccc(-c2sc3ccccc3c2/C=C/c2ccncc2)cc1,–,·,·,·,·,·,
CCN1CCN(c2cc(C)c3cc(NC(=O)CCC(=O)Nc4ccc(OC)c(OC)c4)ccc3n2)CC1,–,–,–,–,·,·,
CSc1ccc(NC(=O)Nc2ccc(C(=O)NCC(=O)O)cc2)cc1,–,·,–,–,·,·,NS3 helicase cf=–;DNA FID counter=–
CCCCCCNC(=O)c1cn(CC)c2cc(N3CCN(C)CC3)c(F)cc2c1=O,–,–,–,52.6,–,–,
Cc1nc2ccccc2nc(=O)c1NNc1ccccc1,–,·,–,59.2,59.2,–,
CC1=NN(C(N)=S)C(=O)C1N=Nc1ccccc1C (stereo not drawn),–,–,–,–,·,·,
CCOC(=O)c1sc2nc3c(SCC(=O)O)cc(C(=O)c4ccccc4O)cn3c(=O)c2c1C,–,–,–,–,·,·,
Cc1cc(C2=NNC(=NCc3ccccc3)SC2)c(C)n1-c1c(C)n(C)n(-c2ccccc2)c1=O,–,·,36.5,–,·,·,NS3 helicase cf=–;DNA FID counter=–
COC(=O)[C@H](Cc1c[nH]c2ccccc12)NC(=O)CCCc1c[nH]c2ccccc12,–,–,–,60.3,–,–,AML12 tox ATP=–
CCCCN1C(=O)C(=O)NC[C@@H]1CC1CCCCC1,–,·,·,·,·,·,
COc1ccccc1-c1csc(C(C)(O)c2cccc(F)c2)n1 (stereo not drawn),–,·,·,·,·,·,
C[C@@H]1CCCCO[C@H](CN(C)C(=O)Cc2ccccc2)[C@H](C)CN([C@@H](C)CO)C(=O)c2cc(NC(=O)Nc3ccc(F)cc3)ccc2O1,–,·,·,·,·,·,
CCCCc1ccc(N=N/C(C(=O)Nc2cc(OC)c(NC(C)=O)cc2OC)=C(/C)O)cc1,–,–,–,96,–,–,
Cc1ccc(C(=O)NCCSc2c(C)[nH]c3ccccc23)cc1[N+](=O)[O-],–,–,–,–,·,·,
COc1ccc(/C=C/C(=O)NCC2COc3ccccc3O2)c(OC)c1 (stereo not drawn),–,–,–,65.4,83.5,–,AML12 tox ATP=–
Cc1cccc(NC(=O)CSc2nc3ccccc3nc2N2CCCC2)c1,–,–,–,62.8,102.2,–,AML12 tox ATP=–
Cn1nc(C(F)(F)F)c(-c2cccc(C(F)(F)F)c2)c1NC(=O)Nc1ccc(F)cc1,40.6,–,–,69.0,90.0,–,AML12 tox ATP=–;Tb MetRS conf=58.4;Jurkat cytotox=–;Tb MetRS inh FP=38.3
O=C(NCCc1nc2ccccc2[nH]1)c1ccc(Br)o1,–,–,–,51.2,62.5,–,AML12 tox ATP=–
COc1ccc(NC(=O)CCC2COc3ccccc3O2)c(OC)c1 (stereo not drawn),–,–,–,–,·,·,
Cc1ccc(S(=O)(=O)N2CCN(C(=O)COC(=O)Cc3ccc(Cl)cc3)CC2)c(C)c1,–,·,·,·,·,·,
Cc1ccc(S(=O)(=O)N2CCN(C(=O)COC(=O)c3ccc(O)cc3)CC2)c(C)c1,–,–,·,·,·,·,
CN(C)c1ccc(N=Cc2ccco2)cc1,–,–,41.1,·,·,·,NS3 helicase cf=–;DNA FID counter=–
COC(=O)[C@]12CCCCC=C1N(Cc1ccco1)C(=O)[C@H](CC(=O)NCCc1ccccc1OC)C2,–,·,·,·,·,·,
COC(=O)COc1cccc(NC(=O)c2ccc(Cl)cc2)c1,–,–,–,50.8,–,–,
COc1ccc(/C=N/N=C2\SCC(=O)N2c2c(C)n(C)n(-c3ccccc3)c2=O)cc1OC,–,–,–,62.1,–,–,
